{"data": "Measurements pooled from the literature", "read-out": "cell growth or viability", "note": "Lines come from different studies, so protocols differ. pEC50, pIC50: −log10 of the molar value."}
{"SMILES": "C/C(=N\\NC(=O)c1cccc(S(=O)(=O)N2CCN(C)CC2)c1)c1cc(Cl)ccc1O", "cell line": "MOLM-13", "assay": "resazurin", "conditions": "96 h", "endpoint": "pEC50", "result": 6.55}
{"SMILES": "COc1cccc(Oc2ccccc2NC(=O)CNC(=O)c2cccc3ccccc23)c1", "cell line": "Malme-3M", "assay": "SRB", "conditions": "48 h", "endpoint": "GI50", "result": "17 µM"}
{"SMILES": "COc1ccc(-c2ccc(-c3ccc(C(=N)N)nc3)s2)cc1Cl", "cell line": "Malme-3M", "assay": "SRB", "endpoint": "GI50", "result": "1.78 µM"}
{"SMILES": "CCn1c2ccccc2c2cc(C3CC(c4cc5cccc(OC)c5oc4=O)=NN3c3cccc(Cl)c3)ccc21 (centres unmarked)", "cell line": "NRK-52E", "assay": "MTT", "conditions": "24 h", "endpoint": "pIC50", "result": 4.62}
{"SMILES": "Cn1cc(C(c2ccc(/C=C/C(=O)O)s2)c2cn(C)c3ccccc23)c2ccccc21", "cell line": "KG-1", "conditions": "20 µM, 48 h", "endpoint": "inhibition", "result": "7%"}
{"SMILES": "COc1ccccc1S(=O)(=O)Nc1ccc2c(c1)CN(C)C(=O)N2", "cell line": "PL-21", "assay": "ATP luminescence", "endpoint": "GI50", "result": "10 µM"}
{"SMILES": "CC(C)n1cc(C(c2ccc(/C=C/C(=O)O)s2)c2cn(C(C)C)c3ccccc23)c2ccccc21", "cell line": "KG-1", "conditions": "5 µM, 48 h", "endpoint": "inhibition", "result": "12%"}
{"SMILES": "CN1CCN(C(=O)[C@H](CCCN[C@@H]2C[C@H]2c2ccc(F)cc2)NC(=O)c2ccc(-n3ccnn3)cc2)CC1", "cell line": "MOLM-13", "assay": "resazurin", "conditions": "96 h", "endpoint": "pEC50", "result": 8.27}
{"SMILES": "CCn1c2ccccc2c2cc(C3CC(c4cc5cccc(OC)c5oc4=O)=NN3C(N)=O)ccc21 (centres unmarked)", "cell line": "NRK-52E", "assay": "MTT", "conditions": "24 h", "endpoint": "pIC50", "result": 4.39}
{"SMILES": "COc1cc(-c2ccc(-c3ccc(C(=N)N)nc3)s2)cc(OC)c1OC", "cell line": "Malme-3M", "assay": "SRB", "endpoint": "GI50", "result": "1.53 µM"}
{"SMILES": "Cn1cc(C(c2ccc(C(=O)O)cc2)c2cn(C)c3ccccc23)c2ccccc21", "cell line": "KG-1", "conditions": "20 µM, 48 h", "endpoint": "inhibition", "result": "25%"}
